What was measured:
[1] = In vitro concentration at which 50% of human colon carcinoma cells (S1-B1-20) resistant to bisantrene have survived; type: ADME, cell-based, S1B1-20; settings: S1-B1-20 human colon carcinoma cells resistant to bisantrene, read-out: LD50 (the source's name)
Procedure, shortened: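 S1-B1-20 cells (LS 174 T-derived S1 clone selected in bisantrene over 12–16 weeks), trypsinized, 20 000 cells/well. Test agent alone in DMSO (≤0.1% final), 0.1–80 µM, 3 days at 37 °C, 7% CO2. Survival by sulforhodamine B read at 540 nm versus untreated cells. Two to four measurement sets were made, and the value is the concentration giving 50% survival from a best-fit curve.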

[2] = test system: S1B1-20; test: In vitro concentration required to inhibit tumor activity on subclone of human colon carcinoma cells (S1-B1-20) resistant to bisantrene; type: functional, cell-based
Procedure, shortened: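 S1-B1-20 cells (S1 clone of LS 174 T, selected in bisantrene over 12–16 weeks) plated at 20 000 cells/well with or without 20 μM bisantrene, plus test agent 0.1–80 μM from DMSO stock (final DMSO ≤0.1%). 3 days, 37 °C, 7% CO2. Survival by sulforhodamine B at 540 nm. IC50 from best-fit curve of difference score (survival alone minus survival with bisantrene) at 50; 2–4 sets of measurements.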

[3] = Partition coefficient (logP); type: physicochemical; settings: octanol/water
[4] = test system: Mus musculus; test: Relative tumor growth inhibition against human epidermoid carcinoma KB/8.5 implanted subcutaneously only in mice at 8 mg/kg (DOX); type: functional; settings: route subcutaneous
Procedure, shortened: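 KB/8.5 cells grown in RPMI 1640 with 5% fetal calf serum plus colchicine (10 ng/mL), which was removed for two passages. 8 × 10^6 cells were then implanted sc in athymic nude mice. At 100-300 mg tumor mass, mice were grouped 5-10/group. Doxorubicin was given as a single iv dose (8 mg/kg). Tumor mass was measured on day 14, and relative growth was compared with saline control.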

[5] = test system: Mus musculus; test: Percent tumor growth inhibition against human epidermoid carcinoma KB/8.5 implanted subcutaneously in mice at 200 mg/kg of compound along with 8 mg/kg (DOX ) was determined; type: functional
Procedure, shortened: (§1)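 Athymic nude mice bearing sc KB/8.5 tumors (8×10^6 cells, colchicine withdrawn for two passages), grouped at 100–300 mg tumor mass, 5–10 mice/group. Doxorubicin 8 mg/kg given once iv; reversal agent or placebo given sc 2 h before and 2 h after. Tumor mass on day 14 used for relative tumor growth versus doxorubicin alone; Student t-test on log RTG.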

[6] = test system: Mus musculus; test: Percent tumor growth inhibition against human epidermoid carcinoma KB/8.5 implanted subcutaneously in mice at 100 mg/kg of compound along with 8 mg/kg (DOX ) was determined; type: functional; procedure, shortened: as §1
[7] = test system: Mus musculus; test: Percent increase in mean life span when 0.2 mg/kg vincristine was administered ip once daily on days 1-7, in mice infected with leukemia P388/VCR; type: functional; design: concentration or dose not given beside the values; settings: route intraperitoneal
Procedure, shortened: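 CDF1 mice bearing ip P388/VCR (1 × 10^6 cells) received 0.2 mg/kg vincristine ip once daily on days 1–7. Mean survival to 30 days was expressed as % increase in life span relative to placebo control.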

[8] = test system: Mus musculus; test: Percent increase in mean life span in mice infected with leukemia P388/VCR, at 25 mg/Kg dose; type: functional
Procedure, shortened: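 CDF1 mice (groups of 10–15) were implanted ip with 1 × 10^6 P388/VCR cells. Agent plus 0.2 mg/kg vincristine were given together ip once daily on days 1–7, starting 1 day post-implant, in cremophor/ethanol or propylene glycol/ethanol vehicle. Survival was recorded to 30 days. Result is the % increase in mean life span versus placebo control.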

[9] = test system: Mus musculus; test: Percent increase in mean life span relative to treatment with an equivalent dose of vincristine alone at 25 mg/kg in mice with vincristine-resistantmurine leukemia P388/VCR cells; type: functional
Procedure, shortened: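 CDF1 mice were implanted ip with 1 × 10^6 P388/VCR cells. Agent and 0.2 mg/kg vincristine were given simultaneously ip once daily, days 1–7. Mean survival over up to 30 days was compared with vincristine alone at an equivalent dose, giving % increase in life span. Student t-test was applied to mean survival time.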

SMILES	CC50 [1]	IC50 ([2]; Homo sapiens, S1B1-20)	logP ([3]; read-out: logP)	Relative tumor growth [4]	other results
COc1ccc(C(C#N)(Cc2cccc(CN3CCc4cc(OC)c(OC)cc4C3)c2)Sc2ccc(C)cc2)cc1OC (stereo not given)	23.3 µM	2.19 µM	5.91	–	–
COc1ccc(C(C#N)(CCCCCN2CCc3cc(OC)c(OCc4ccccc4)cc3C2)Sc2ccc(C)cc2)cc1OC (stereo not given)	40 µM	0.85 µM	7.95	100	TGI [5]: 71%
COc1cc2c(cc1O)CN(CCCCCC(C#N)(SC1CCCCC1)c1ccc(OC)c(OC)c1)CC2 (stereo not given)	–	–	6	–	–
COc1ccc2c(c1)CCN(CCCCCC(Sc1ccc(C)cc1)c1ccc(OC)c(OC)c1)C2 (stereo not given)	22.2 µM	3.09 µM	7.88	–	–
COc1cc2c(cc1OC)CN(CCCCCCC(Sc1ccc(C)cc1)c1ccc(F)cc1)CC2 (stereo not given)	27 µM	2.7 µM	8.63	–	–
COc1ccc(CC2c3cc(OC)c(OC)cc3CCN2CCCCCC(C#N)(Sc2ccc(C)cc2)c2ccc(OC)c(OC)c2)cc1OC (stereo not given)	78.2 µM	1.06 µM	7.57	64	TGI [5]: 58%
COc1ccc(C(C#N)(CCCCN2CCc3cc(OC)c(OC)cc3C2)Sc2ccc(C)cc2)cc1OC.ClCCl (stereo not given)	–	–	–	–	logP [3]: 5.65
COc1ccc(C(C#N)(CCCCCN2CCc3cc(OC)c(OC)cc3C2)SC2CCCCC2)cc1OC (stereo not given)	14 µM	0.46 µM	6.28	67	TGI [6]: 69%
COc1ccc(C(C#N)(CCCCCN2CCc3cc(OC)c(OCCn4ccnc4)cc3C2)SC2CCCCC2)cc1OC (stereo not given)	8.39 µM	0.96 µM	5.96	–	–
COc1cc2c(cc1OC)CN(CCCCCC(Sc1ccc(C)cc1)c1ccc(OC(F)(F)F)cc1)CC2 (stereo not given)	16.9 µM	2.07 µM	8.44	100	TGI [6]: 51%
COc1ccc(C(CCCCCN2CCc3cc(OC)c(OC)cc3C2)SC2CCCCC2)cc1OC (stereo not given)	16.1 µM	0.73 µM	7.33	67	TGI [6]: 57%
CCCCCSC(CCCCCN1CCc2cc(OC)c(OC)cc2C1)c1ccc(OC)c(OC)c1 (stereo not given)	16.3 µM	0.5 µM	5.66	–	–
COc1ccc(C(C#N)(CC#CCCN2CCc3cc(OC)c(OC)cc3C2)Sc2ccc(C)cc2)cc1OC (stereo not given)	36 µM	0.97 µM	5.52	–	–
COc1cc2c(cc1O)CN(CCCCCC(C#N)(Sc1ccc(C)cc1)c1ccc(OC)c(OC)c1)CC2 (stereo not given)	24.9 µM	3.11 µM	5.9	–	–
COc1cc2c(cc1OC)CN(CCCCCCC(Sc1ccc(C)cc1)c1ccc(OC)c(OCCCl)c1)CC2 (stereo not given)	10.3 µM	0.96 µM	8.54	–	–
COc1cc2c(cc1O)CN(CCCCCC(C#N)(Sc1ccc(C)cc1)c1ccc(OC)c(OC)c1)C2 (stereo not given)	–	–	5.78	–	–
COc1ccc(C(C#N)(CCCN2CCc3cc(O)c(O)cc3C2C)Sc2ccc(C)cc2)cc1OC (stereo not given)	–	4.7 µM	4.92	–	–
COc1ccc(C(CCCCCCN2Cc3cc(OC)c(OC)cc3C2)Sc2ccc(C)cc2)cc1OC (stereo not given)	22.1 µM	1.84 µM	7.32	75	TGI [6]: 60%
COc1ccc(C(C#N)(CCCCCN2Cc3cc(Cl)c(Cl)cc3C2)Sc2ccc(C)cc2)cc1OC (stereo not given)	–	10.5 µM	7.4	57	TGI [5]: 94%
COc1ccc(C(CCCCCN2CCc3cc4c(cc3C2)OCO4)Sc2ccc(C)cc2)cc1OC (stereo not given)	24.9 µM	–	7.31	100	TGI [5]: 57%
COc1ccc(C(C#N)(CCCCCN2Cc3cc(OC)c(OCCCl)cc3C2)Sc2ccc(C)cc2)cc1OC (stereo not given)	–	–	6.14	–	–

SMILES	CC50 [1]	IC50 ([2]; Homo sapiens, S1B1-20)	logP ([3]; read-out: logP)	Relative tumor growth [4]	other results
COc1ccc(C(CCCCCN2CCc3cc(OC)c(OC)cc3C2)SC(C)(C)C)cc1OC (stereo not given)	76.8 µM	3.58 µM	6.54	67	TGI [5]: 53%
COc1ccc(C(CCCCCN2CCc3cc(OC)c(OC)cc3C2)SCc2ccccc2)cc1OC (stereo not given)	15.1 µM	1.98 µM	6.63	77	TGI [6]: 68%
COc1ccc(C(C#N)(CCCCCN2CCc3cc(OC)c(OCCCl)cc3C2)SC2CCCCC2)cc1OC (stereo not given)	–	–	6.87	–	–
COc1ccc(C(CCCCCCN2CCc3cc(OC)c(OC)cc3C2)Sc2ccc(C)cc2)cc1O (stereo not given)	13.1 µM	0.84 µM	7.67	75	TGI [5]: 54%
COc1ccc(C(C#N)(CCCCCN2CCc3cc(OC)c(OC)cc3C2)Sc2ccccn2)cc1OC (stereo not given)	50.8 µM	2.12 µM	4.72	–	–
COc1ccc(C(CCCCCCN2CCc3cc(OC)c(OC)cc3C2)Sc2ccc(C)cc2)cc1OC (stereo not given)	13.2 µM	0.9 µM	7.95	45	TGI [6]: 64%
COc1ccc(C(CCCCCCN2CCc3cc(OC)c(OC)c(OC)c3C2)Sc2ccc(C)cc2)cc1OC (stereo not given)	14 µM	0.7 µM	7.38	64	TGI [6]: 54%
COc1ccc(C(C#N)(CCCCCN2CCc3cc(OC)c(OCCN(C)C)cc3C2)Sc2ccc(C)cc2)cc1OC (stereo not given)	6.68 µM	–	6.1	–	–
COc1ccc(C(C#N)(CCCCCN2CCc3cc4c(cc3C2)OCO4)Sc2ccc(C)cc2)cc1OC (stereo not given)	30 µM	3.09 µM	6.08	–	ILS [7]: 24%; ILS at 25 mg/kg [8]: 38%; ILS at 25 mg/kg [9]: 16%
COc1ccc(C(C#N)(CCCCCN2Cc3cc(OC)c(OCCn4ccnc4)cc3C2)Sc2ccc(C)cc2)cc1OC (stereo not given)	8.37 µM	0.5 µM	5.23	–	–
COc1cc2c(cc1OC)CN(CCCCCCC(Sc1ccc(C)cc1)c1ccc(OC)c(O[Si](C)(C)C(C)(C)C)c1)CC2 (stereo not given)	49.1 µM	10.7 µM	–	–	logP [3]: 11.68
COc1ccc(C(C#N)(CCCCCN2CCc3ccccc3C2)Sc2ccc(C)cc2)cc1OC (stereo not given)	24.7 µM	2.56 µM	6.72	–	ILS [7]: 14%; ILS at 25 mg/kg [8]: 27%; ILS at 25 mg/kg [9]: 11%
COc1ccc(C(C#N)(CCCCN2CCc3cc(OC)c(OC)cc3C2)Sc2ccc(C)cc2)cc1OC (stereo not given)	41.8 µM	0.62 µM	5.65	–	–
COc1ccc(C(CCCN2CCc3cc(OC)c(OC)cc3C2)Sc2ccc(C)cc2)cc1OC (stereo not given)	25.8 µM	1.23 µM	6.36	–	–
COc1cc2c(cc1OC)CN(CCCCCC(Sc1ccc(C)cc1)c1ccc3c(c1)OCO3)CC2 (stereo not given)	15.9 µM	0.5 µM	7.31	100	TGI [5]: 39%
CCC(CCCCCN1CCc2cc(OC)c(OC)cc2C1)(Sc1ccc(C)cc1)c1ccc(OC)c(OC)c1 (stereo not given)	11.8 µM	1.23 µM	8.34	77	TGI [6]: 72%
COc1cc2c(cc1OC)CN(CCCCCCC(Sc1ccc(C)cc1)c1ccc(OC)c(OCCn3ccnc3)c1)CC2 (stereo in doubt; 37b)	5.52 µM	–	7.63	–	Relative tumor growth ([4]; 8 mg/kg): 72; IC50 ([2]; s1b1-20): 0.69 µM; TGI [6]: 67%
COc1ccc(C(C#N)(CCCCCN2Cc3cc(OC)c(OC)cc3C2)SC2CCCCC2)cc1OC (stereo in doubt; 46)	11.8 µM	0.26 µM	5.65	–	–
COc1ccc(C(C#N)(CCCCCN2CCc3cc(OC)c(OCCn4ccnc4)cc3C2)Sc2ccc(C)cc2)cc1OC (stereo in doubt; 48)	11.6 µM	0.53 µM	5.86	–	–
COc1ccc(CCN(C)CCCC(C#N)(c2ccc(OC)c(OC)c2)C(C)C)cc1OC (stereo not given) [VERAPAMIL]	–	17.3 µM	–	–	–

From ChEMBL document CHEMBL1132241, “Novel multidrug resistance reversal agents” (J Med Chem, 1999)
